In the library only some 2.3% were active in any assay of this set; here they are far more common.
TRPC4 PAM: positive allosteric modulators of TRPC4, primary screen, cell-based, mouse TRPC4beta, HEK293 mu-opioid, Fluo-4 calcium. Short transient receptor potential channel 4 (Mus musculus), Q9QUQ5. DAMGO EC20, Fluo-4 Ca2+ flux; stronger effect = higher value. B-score at 10 µM. hit rate 0.42% among 310,000;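 active = B-score of calcium response area above 5 SD of library B-scores, with initial fluorescence ratio within 5 SD of library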;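 also: B-score of integrated fluorescence ratio over time as area under calcium response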
TRPC4 agonist: activators of mouse TRPC4 channel, primary screen, Fluo4 calcium, HEK293 TRPC4beta/mu-opioid cells; Fluo4 calcium fluorescence; stronger effect = higher value; B-score at 10 µM; Short transient receptor potential channel 4 (Mus musculus), Q9QUQ5; hit rate 0.49% among 310,000;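 active = B-score above 5 SD of library B-scores, and initial fluorescence ratio not above library mean plus 5 SD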;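 also: positive B-score marks a calcium rise read as TRPC4 activation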
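System – HEK293 cells stably co-expressing mouse TRPC4beta and mu-opioid receptor · Signal – Fluo4 calcium-sensitive dye fluorescence, kinetic, 1 Hz baseline · Benchmarks – buffer (low) and maximal DAMGO (high) · Read-out – B score of integrated fluorescence ratio per well · Incubation – dye loading 45 min room temperature, 110 s kinetic read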
TRPC6 act: mouse TRPC6 channel activators, primary screen, cell-based, HEK293, membrane potential dye. HEK293-TRPC6 membrane potential dye fluorescence; stronger effect = higher value. B-score at 10 µM. hit rate 0.13% among 310,000;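 active = B-score of the integrated fluorescence ratio above library mean plus 3 SD, and starting fluorescence ratio within library mean plus 5 SD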;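 also: higher score means more depolarization so channel activation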
TRPC4 block: inhibitors of mouse TRPC4 channel, primary screen, Fluo4 calcium, HEK293 TRPC4beta/mu-opioid cells; DAMGO-evoked Fluo4 calcium flux; stronger effect = lower value; Short transient receptor potential channel 4 (Mus musculus), Q9QUQ5; hit rate 0.39% among 300,000; B-score at 10 µM; AID 2247, 2010;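 active = B-score over 3 SD under the library average, no early fluorescence shift, positive overall ratio signal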
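material = TRPC4beta/mu-opioid receptor HEK293 cell line | probe or stimulus = sequential submaximal and maximal DAMGO stimulation | compound dosing = one concentration per compound | measured by = Fluo4 Ca2+ flux fluorescence | evaluation = integrated fluorescence ratio relative to baseline, converted to per-well B score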
TRPC6 inh: mouse TRPC6 channel inhibitors, primary screen, cell-based, HEK293, membrane potential dye; AID 2553, 2010; hit rate 1.1% among 310,000; Short transient receptor potential channel 6 (Mus musculus), Q61143; B-score at 10 µM; ACh-evoked depolarization; stronger effect = lower value;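 active = B-score under library mean minus 3 SD, initial fluorescence not abnormally high, positive integrated signal ratio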;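 also: B-score derived from integrated fluorescence ratio over the kinetic read; more negative B-score means stronger inhibition of depolarization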
TRPC4 sel inh 2: second check of whether TRPC6 inhibitors also affect mouse TRPC4; inhibition, % at 10 µM; AID 2776; shares compounds with TRPC6 inh; HEK293 TRPC4/MOR, membrane potential dye fluorescence; channel activated by saturating DAMGO dose; hit rate 42% among 920;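 active = compounds whose fluorescence signal differed from control wells by over 3 SD, either direction, in both duplicate plates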
TRPC4 spec: mouse TRPC4 modulation by TRPC6 hits, confirmation, selectivity assay for TRPC6 inhibitor project, cell-based, HEK293 TRPC4/mu-opioid, membrane potential dye. shares compounds with TRPC6 inh. membrane potential fluorescence. activity change, negative = inhibition, % at 10 µM. hit rate 61% among 920. AID 2777, 2010;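 active = rise or fall in signal beyond 3 SD of buffer-only wells in both replicate plates, either sign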;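 also: integrated kinetic ratio of fluorescence range over baseline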
HEK293 MPD ctr 2-1: nonspecific membrane potential effects, parental HEK293, confirmation, counter-screen for TRPC6 inhibitor project, cell-based, second counter screen | AID 2779, 2010 | signal change vs control, % at 10 µM | parental HEK293 membrane potential dye fluorescence; maximal acetylcholine challenge after compound addition | shares compounds with TRPC6 inh | hit rate 31% among 920;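 active = membrane potential signal moving either way by over 3 SD of the maximum-effect control, in both duplicate plates, meaning non-specific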
HEK293 MPD ctr-1: membrane potential modulation in parental HEK293, confirmation, counter-screen for TRPC6 inhibitor project, cell-based; membrane potential signal change, % at 10 µM; AID 2780, 2010; parental HEK293 membrane potential dye fluorescence; shares compounds with TRPC6 inh; hit rate 60% among 920;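 active = membrane potential signal shifting up or down by more than 3 SD of buffer-only wells, on both duplicate plates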
HEK293 MPD ctr-2: parental HEK293 membrane potential modulation, confirmation, counter-screen for TRPC6 modulator project, cell-based; shares compounds with TRPC6 inh; membrane potential dye fluorescence; membrane potential signal change, % at 10 µM; hit rate 51% among 2,400; AID 488924, 2010;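 active = membrane potential signal moves up or down beyond 5 SD from buffer-only wells, on both duplicate plates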
HEK293 MPD ctr 2-2: second check of TRPC6 modulator effects in parental HEK293 cells; shares compounds with TRPC6 inh; membrane potential dye fluorescence; after compound, maximal acetylcholine stimulation; inhibition, % at 10 µM; hit rate 14% among 2,400;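 active = membrane potential signal drops by more than 5 SD from the mean control signal, in both duplicate plates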;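 also: plate controls were acetylcholine ECmax control wells for no effect and buffer only wells for full effect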
TRPC4 ctr mod: TRPC4 modulation by TRPC6 hit compounds, confirmation, selectivity assay for TRPC6 modulator project, cell-based, HEK293 TRPC4/mu-opioid, membrane potential dye, mouse. shares compounds with TRPC6 inh. membrane potential fluorescence. percent change from control (negative = decrease, positive = increase), % at 10 µM. hit rate 69% among 2,400. AID 488927, 2010;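 active = membrane potential signal moved up or down beyond 5 SD of buffer control wells, in both duplicate plates, actives on both sides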;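 also: plate controls were assay buffer wells for no effect and DAMGO maximal-effect wells for full effect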
TRPC4 ctr inh 2: mouse TRPC4 off-target activity of TRPC6 modulators, second screen; inhibition, % at 10 µM; shares compounds with TRPC6 inh; AID 488928; HEK293 TRPC4/mu-opioid, membrane potential dye fluorescence; stimulated with maximal-effect DAMGO; hit rate 55% among 2,400;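 active = drop in membrane potential signal beyond 5 SD of the control wells in both duplicate plates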;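 also: TRPC4 counter screen for TRPC6 hits run under conditions tuned for TRPC6 not TRPC4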
TRPC6 block conf: mouse TRPC6 channel inhibitors, confirmation, HEK293 cells, membrane potential dye, duplicate; shares compounds with TRPC6 inh; ACh-evoked depolarization; inhibition, % at 10 µM; hit rate 43% among 3,300; AID 488960, 2010;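 active = fluorescence ratio falls more than 5 SD below the full-stimulation control mean, in both duplicate runs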;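 also: integrated fluorescence ratio of peak minus minimum over baseline after agonist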
TRPC6 act confirm: mouse TRPC6 channel activators, confirmation, HEK293 cells, membrane potential dye, duplicate; shares compounds with TRPC6 inh; AID 488961, 2010; HEK293-TRPC6 membrane potential dye fluorescence, FDSS; activation, % at 10 µM; hit rate 11% among 2,800;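 active = ratio signal rise beyond 5 SD above unstimulated control wells' mean, seen in both duplicate runs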;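 also: plate controls were buffer EC0 wells for no effect and acetylcholine ECmax response for full effect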
* = called active by the depositor; i = inactive; · = no result shown.

SMILES	TRPC4 PAM	TRPC4 agonist	TRPC6 act	TRPC4 block	TRPC6 inh	HEK293 MPD ctr-2	HEK293 MPD ctr 2-2	TRPC4 ctr mod	TRPC4 ctr inh 2	TRPC6 block conf	TRPC6 act confirm	others
Cc1ccnc(NC(=O)CNC(=O)c2ccccc2Br)c1	i	i	i	i	i	·	·	·	·	·	·
CCOc1cc(CNCCO)cc(Br)c1OCc1ccccc1Cl	i	i	i	i	i	·	·	·	·	·	·
CC(C)OC(=O)c1c(N)n(CCCN2CCOCC2)c2nc3ccccc3nc12	i	i	i	i	i	·	·	·	·	·	·
CC1CCN(CC(O)CN2c3ccccc3Sc3ccccc32)CC1 (centres undefined)	i	i	i	i	-6.7*	·	·	·	·	i	i	TRPC4 sel inh 2=66%*;TRPC4 spec=1.4%*;HEK293 MPD ctr 2-1=i;HEK293 MPD ctr-1=i
Cn1c(SCC(=O)Nc2ncc(C(F)(F)F)cc2Cl)nnc1-c1ccc(Cl)cc1	i	i	i	i	i	·	·	·	·	·	·
NC(=O)CSc1nnc(-c2cc3ccccc3o2)n1Cc1ccccc1	i	i	i	i	i	·	·	·	·	·	·
COCCCn1c(=N)c(C(=O)NCc2ccc3c(c2)OCO3)cc2c(=O)n3ccccc3nc21	i	i	i	i	-10*	·	·	·	·	i	i	TRPC4 sel inh 2=64%*;TRPC4 spec=-12%*;HEK293 MPD ctr 2-1=30%*;HEK293 MPD ctr-1=i
CC(C)c1ccc(N2C(=O)CC(Sc3nc4ccccc4o3)C2=O)cc1 (centres undefined)	i	i	i	i	-7.4*	·	·	·	·	i	i	TRPC4 sel inh 2=i;TRPC4 spec=i;HEK293 MPD ctr 2-1=i;HEK293 MPD ctr-1=i
COc1ccccc1Nc1nc(NCCCN(C)C)nc(N)c1[N+](=O)[O-]	i	i	i	i	-6.4*	i	i	i	49%*	42%*	i
Cc1nn(-c2cc(C)c3ccccc3n2)c2c1CCC2	i	i	i	i	-5.4*	i	i	i	i	i	i
CC(C)(C)NCc1cc(Br)ccc1OCc1cccs1	i	i	i	i	-11*	·	·	·	·	99%*	·	TRPC4 sel inh 2=39%*;TRPC4 spec=64%*;HEK293 MPD ctr 2-1=i;HEK293 MPD ctr-1=36%*
CCNC(=S)N1CCN(S(=O)(=O)c2ccc(C)c(C)c2)CC1	i	i	i	i	-5.4*	i	i	i	i	i	·
COCCNC(=O)c1ccc2c(c1)C(=O)c1ccccc1-2	i	i	i	i	i	·	·	·	·	·	·
COc1ccc(NC(=O)c2cc(-c3ccncc3)nc3ccc(Br)cc23)cc1OC	i	i	i	i	i	·	·	·	·	·	·
CCOC(=O)Cn1c2c(c(=N)c3c1CCC3)CCC2	i	i	i	i	i	·	·	·	·	·	·
COc1ccc(C(=O)C2CCCN(Cc3cccn3-c3ccc(Cl)cn3)C2)c(OC)c1 (centres undefined)	i	i	i	i	-5.8*	134%*	i	14%*	89%*	53%*	·
CN1CCN(c2ccc(Nc3ccnc4cc(Cl)ccc34)cc2)CC1	i	i	i	i	-6.4*	-106%*	i	-24%*	52%*	46%*	i
Cn1ccnc1C1CCCCN1Cc1nc(Cc2ccccc2F)no1 (centres undefined)	i	i	i	i	-5.5*	i	i	i	i	67%*	i
OC(CNCc1ccccc1C(F)(F)F)C(F)(F)F (centres undefined)	i	i	i	i	i	·	·	·	·	·	·
Cc1ccc(OCC(O)CN2CCC(Cc3ccccc3)CC2)c(C)c1 (centres undefined)	i	i	i	i	-5.3*	448%*	i	94%*	81%*	46%*	·
Cc1c(Cl)c([N+](=O)[O-])nn1CCCC(=O)Nc1c(C)n(C)n(-c2ccccc2)c1=O	i	i	i	i	-6.5*	i	i	i	i	i	i
O=C(NC1CCCCC1)C1CCCN1S(=O)(=O)c1ccc(F)cc1 (centres undefined)	i	i	i	i	-8.1*	·	·	·	·	i	i	TRPC4 sel inh 2=i;TRPC4 spec=i;HEK293 MPD ctr 2-1=i;HEK293 MPD ctr-1=i
O=C(O)COc1ccc(Br)cc1/C=N\Nc1ccccn1	i	i	i	i	i	·	·	·	·	·	·

Screening results deposited in PubChem BioAssay by Johns Hopkins Ion Channel Center.
